# PubChem BioAssay AID1267 (The Scripps Research Institute Molecular Screening Center, 2008)
# In all, about 1,200 compounds went through this assay and about 770 (64%) were called active. The set was probably picked from earlier hits. Only a sample is shown. A number with no mark means an inactive call.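 How the source made its calls: active means percent activation of the STAT3 luciferase reporter above a set limit taken from the earlier primary screen (cut at about 130% in these data); inactive means the rest.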
# Experiment: STAT3 reporter potentiators, retest of hits, confirmation, U3A cells, luciferase, luminescence (AID 1267);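 further: 0% = background signal of medium plus substrate and 100% = median of IL-6 with DMSO wells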
# Conditions: IL-6 potentiation, at 5.7 µM, stronger effect = higher value, 100 means same as IL-6 alone, U3A cells lack STAT1
# In short: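 System: U3A STAT3::luc reporter cells. Probe or stimulus: IL-6 stimulus at 33 ng/mL final. Timing: 1 h pretreatment, 6 h IL-6, 37 °C. Measured by: luminescence of luciferase reporter. Evaluation: % potentiation versus IL-6 + DMSO. Benchmarks: high control IL-6 plus DMSO wells, media-only background wells. Repeats: triplicate.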
row,Compound,potentiation (% of control)
1,Cc1ccc(NC(=O)c2cc([N+](=O)[O-])ccc2Cl)c(O)c1,158% (active)
2,Cc1ccc(OCc2nnc(SC3CCc4ccccc4C3=O)n2C)cc1 (stereo not given),151% (active)
3,Cc1cccc(N(CC(=O)N=Nc2c(O)[nH]c3ccccc23)S(C)(=O)=O)c1C,129%
4,Cn1nc(-c2ccc(Cl)cc2)c2cc(C(=O)NCc3ccco3)sc21,153% (active)
5,N#Cc1ccccc1NC(=O)COc1c(Br)cc(Br)c2cccnc12,162% (active)
6,Cc1ccc(C2=NN(C)c3nc4ccccc4n3C2)cc1,151% (active)
7,Cc1ccc(S(=O)(=O)Nc2nc3ccccc3nc2N2CCc3ccccc3C2)cc1,124%
8,COCCCNc1nc2c(-c3cccc(C(F)(F)F)c3)nnn2c2ccccc12,134% (active)
9,COc1cc(OC)cc(C(=O)N[C@H](C(=O)Nc2nc3ccccc3[nH]2)C(C)C)c1,108%
10,CCOc1ccc(C2c3[nH]c4ccccc4c3CCN2Cc2cn(CC)nc2C)cc1 (stereo not given),143% (active)
11,Cc1ccc(Nc2nc(-c3sc(NC(=O)c4ccccc4)nc3C)cs2)cc1,122%
12,Cc1csc2ncc(C(=O)N(Cc3ccccc3)c3ccccn3)c(=O)n12,111%
13,COC(=O)c1[nH]c2cccc(C)c2c1NC(=O)CN1CCCc2ccccc21,128%
14,CC(C)CNC(=O)COC(=O)/C=C/c1ccccc1[N+](=O)[O-],126%
15,CCn1c(SCC(=O)N/N=C/C=C/c2ccccc2[N+](=O)[O-])nnc1-c1ccccc1,137% (active)
16,O=C(O)CSCc1nc2ccccc2s1,154% (active)
17,CCOC(=O)c1c(-c2cccc(C)c2)csc1NC(=O)c1c(-c2ccccc2)noc1C,122%
18,CC(=O)Nc1ccc(NC(=O)COc2ccccc2C(=O)Nc2cccc(Cl)c2Cl)cc1,143% (active)
19,C/C(=N\c1nc2ccccc2n1C)c1cc(Cl)ccc1O,118%
20,COC(=O)c1[nH]c2ccccc2c1NS(=O)(=O)c1ccc(OC)cc1OC,116%
21,COc1ccc(-c2c3c(=O)n(C)c(=O)n(C)c3cn2-c2cccc(OC)c2)cc1,158% (active)
22,COc1ccc(NC(=O)ON=C2c3ccccc3-c3ccccc32)cc1,121%
23,CSc1nc(N(C)NC(=O)c2cccc(C)c2)c2ccccc2n1,112%
24,COc1ccc(Cl)cc1NC(=O)c1oc(C)nc1C,147% (active)
25,COC(=O)c1[nH]c2ccccc2c1NC(=O)CN1CCCc2ccccc21,153% (active)

row,Compound,potentiation (% of control)
1,CN1C(=O)/C(=C\c2cc(Br)cs2)c2ccccc21,190% (active)
2,COc1ccccc1-c1nnc(SCC(=O)N2CC(C)CC(C)C2)o1 (stereo not given),117%
3,O=C(C1CCN(S(=O)(=O)Cc2ccccc2)CC1)N1CCCc2ccccc21,118%
4,O=[N+]([O-])c1ccc(N2CCN(S(=O)(=O)c3ccc4ccccc4c3)CC2)cc1NCc1ccco1,123%
5,Oc1cccc(C2c3[nH]c4ccccc4c3CCN2Cc2cnn(-c3ccccc3)c2)c1 (stereo not given),137% (active)
6,O=C1CCCN1CCCNc1ncnc2c1[nH]c1ccccc12,144% (active)
7,O=C(Nc1cc(C(F)(F)F)ccc1Cl)c1cc(C2CC2)on1,145% (active)
8,Cc1cccc(C(=O)Nc2nnc(Cc3c[nH]c4ccccc34)s2)c1,150% (active)
9,NC(=O)CSc1c[nH]c2ccccc12,165% (active)
10,COc1ccccc1-c1nnc(NC(=O)c2ccc3ncsc3c2)o1,147% (active)
11,CCOC(=O)C1CCN(c2ncnc3c2oc2ccc(Br)cc23)CC1,138% (active)
12,c1ccc(-c2cn3c(n2)CCc2ccc4cccnc4c2-3)cc1,139% (active)
13,Cc1nc2ccccc2cc1O,146% (active)
14,COc1cccc(NC(=S)C(C#N)=C2N(C)c3ccccc3N2C)c1,122%
15,Cc1nc(N=C(N)N)nc2c(C)cccc12,172% (active)
16,COc1ccc(C2c3[nH]c4ccccc4c3CCN2CCCn2cccn2)cc1C (stereo not given),142% (active)
17,C/C(=N\NC(=O)CNc1cccc2ccccc12)c1ccc(Br)s1,98.2%
18,CCCCC(=O)Nc1nc(C)c(-c2csc(Nc3ccc(Cl)cc3)n2)s1,133%
19,CCOC(=O)N1CCN(CC(=O)Nc2cc(C)nn2-c2nc3ccccc3s2)CC1,140% (active)
20,COc1ccc(/C=N/Nc2ncnc3sc4c(c23)CCCC4)cc1O,114%
21,Cc1cccc(C(=O)N2CCc3c([nH]c4ccccc34)C2CC(C)C)n1 (stereo not given),159% (active)
22,C=CCn1c(-c2ccccc2OCC)n[nH]c1=S,178% (active)
23,O=C(O)CS/C(=C\c1ccc(F)cc1)c1nc2ccccc2s1,132%
24,CCNCc1cc2cc(C)ccc2[nH]c1=O,120%
25,COc1nc(N=C(N)N)nc2c(C)cccc12,144% (active)

row,Compound,potentiation (% of control)
1,CCCS(=O)(=O)Nc1c(C(=O)O)[nH]c2ccccc12,170% (active)
2,Fc1ccc2nc(-c3ccccc3)nc(SCc3nnc(-c4ccccc4)o3)c2c1,132%
3,Oc1c(C=Nc2cccc3nsnc23)ccc2ccccc12,129%
4,CN1CCN(c2ccc([N+](=O)[O-])c(Sc3nc4ccccc4[nH]3)c2)CC1,107%
5,COc1cccc(/C=C(/CC(=O)Nc2ccc(N3CCOCC3)cc2)c2nc3ccccc3s2)c1,146% (active)
6,N#Cc1c(C(F)(F)F)cc(-c2ccc(Cl)cc2)nc1SCC(=O)O,159% (active)
7,O=c1[nH]c(CSc2ncc(-c3ccc(F)cc3)n2Cc2ccco2)nc2ccccc12,122%
8,Cn1cccc1C(=O)Nc1nccs1,132%
9,CCOC(=O)CN(C)Cc1c[nH]c2ccccc12,157% (active)
10,Cc1ccc(N=Nc2c(C)[nH]n(-c3ccccc3)c2=O)cc1,147% (active)
11,COc1ccc([N+](=O)[O-])cc1C1NN=C(c2cccc3ccccc23)S1 (stereo not given),138% (active)
12,Oc1cccc2ccc(/C=C/c3ccc(Br)s3)nc12,169% (active)
13,COc1cc(NS(=O)(=O)c2ccc(N/C=C(\C=O)c3nc4cc(Cl)ccc4o3)cc2)nc(OC)n1,144% (active)
14,CCSc1nnc(-c2cc3c(s2)-c2ccccc2CC3)o1,162% (active)
15,OC(COc1ccc2ccccc2c1)CN1CCOCC1 (stereo not given),157% (active)
16,Cc1ccc(/C=N/NC(=O)COc2ccccc2-c2ccccc2)cc1,135% (active)
17,COc1ccccc1C1C2=C(COC2=O)Nc2cc3c(cc21)OCO3 (stereo not given),124%
18,COc1ccc(C)cc1NC(=O)c1[nH]c(C)c(C(C)=O)c1C,144% (active)
19,Cc1ccc(-c2cc(C(=O)Nc3nn[nH]n3)c3ccccc3n2)c(C)c1,121%
20,COc1ccccc1N1CCN(C(=O)c2cc3c(-c4ccc(Cl)cc4)nn(C)c3s2)CC1,125%
21,CSCCC(NC(=O)c1ccco1)C(=O)OCC(=O)Nc1ncc(Cl)c(C)c1Cl (stereo not given),124%
22,O=C(Cc1c[nH]c2ccccc12)OCCOC(=O)Cc1c[nH]c2ccccc12,121%
23,C=CCCC(=O)Nc1nc(C)c(-c2csc(Nc3ccc(Cl)cc3)n2)s1,135% (active)
24,CSc1nc2sc3c(c2c(=O)[nH]1)CCc1ccccc1-3,142% (active)
25,O=C(NCc1ccco1)c1cccn2c(=O)c3c4c(sc3nc12)CCCC4,128%
